Active and inactive are the calls of the source. The rule behind the calls is not given here.
Key:
Assay type in all cases: functional, cell-based
[1] = tested on: Bel-7402; experiment: Cytotoxicity against human Bel7402 cells after 72 hrs by SRB assay
How it was run: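 Cell growth read out by SRB (sulforhodamine B) staining, with pseudolaric acid B as the positive control. BEL-7402 is a human hepatocarcinoma line.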

[2] = tested on: A549; experiment: Cytotoxicity against human A549 cells after 72 hrs by SRB assay; conditions: A549, 72 h
[3] = tested on: HL-60; experiment: Cytotoxicity against human HL60 cells after 72 hrs by MTT assay; conditions: HL-60, 72 h
How it was run: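 HL-60 cell line tested by the MTT method, with pseudolaric acid B run alongside as positive control; activity expressed as IC50 in µM.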

Structure (SMILES)	Activity [1]	IC50 [2]	IC50 ([1]; Bel-7402, 72 h)	IC50 [3]
C/C=C(\C)C(=O)OC[C@]1(O)[C@H]2C[C@H]2[C@]2(C)[C@@H]3C[C@@]4(O)C5=C(/C(=C(\C)C(=O)OC)C(=O)[C@H](O)[C@@]5(C)[C@@H]5C[C@@H]54)[C@@]34OC(=O)C(COC(C)=O)=C4C[C@@H]12	inactive			
C/C=C(\C)C(=O)OC[C@]1(O)[C@H]2C[C@H]2[C@]2(C)[C@@H]3C[C@@]4(O)C5=C(C6=C(C)C(=O)O[C@]6(O)[C@H](O)[C@@]5(C)[C@@H]5C[C@@H]54)[C@@]34OC(=O)C(COC(C)=O)=C4C[C@@H]12	inactive			
C=C1[C@H]2C[C@H]2[C@]2(C)C[C@@H]3OC(=O)C(C)=C3C[C@]12O	inactive			
CC1=CC[C@@H](O)[C@]2(C)C[C@@H]3OC(=O)C(C)=C3C[C@@H]12	inactive			
COC(=O)C1=CC[C@@]23CC[C@@H]([C@@](C)(/C=C/C=C(\C)C(=O)O)OC2=O)[C@@]3(OC(C)=O)CC1 [PSEUDOLARIC ACID B]		1.6 µM	1.3 µM	4.2 µM
C/C=C(\C)C(=O)OC[C@]1(O)[C@H]2C[C@H]2[C@]2(C)[C@@H]3CC4=C5[C@H](/C(=C(\C)C(=O)OC)C(=O)[C@H](O)[C@@]5(C)[C@@H]5C[C@H]45)[C@@]34OC(=O)C(C)=C4C[C@@H]12 [SARCANDROLIDE A]	inactive	7.2 µM		3.1 µM
COC(=O)/C(C)=C1\C(=O)[C@H](O)[C@]2(C)C3=C(C[C@@H]4[C@]5(OC(=O)C(CO)=C5C[C@H]5[C@](O)(COC(=O)/C(C)=C/CO)[C@H]6C[C@H]6[C@]45C)[C@H]31)[C@H]1C[C@H]12 [SARCANDROLIDE B]	inactive			8.4 µM
COC(=O)/C(C)=C1\C(=O)[C@H](O)[C@]2(C)C3=C(C[C@@H]4[C@]5(OC(=O)C6=C5C[C@H]5[C@](O)(COC(=O)/C(C)=C/COC(=O)[C@@H](OC(C)=O)CC(=O)OC6)[C@H]6C[C@H]6[C@]45C)[C@H]31)[C@H]1C[C@H]12 [SARCANDROLIDE C]	inactive	4.7 µM		8.5 µM
